How the values were obtained:
5-HT7R [1] = biological target: T1, 5-HT7R (Homo sapiens, UniProt P34969); format: cell-based; conditions: 10 µM ligand, 2 to 60 min, Western blot
In short: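 HEK-293 cells stably expressing h5-HT7R were exposed to 10 µM ligand for 2 to 60 min, or to rising concentrations for 7 min. Lysates were run on 10% SDS-PAGE, transferred to PVDF and blocked in 5% milk in TBS-T (pH 7.4), then probed for phospho-ERK1/2. Bands were quantified by densitometry; three independent experiments, mean ± SEM.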

5-HT7R [2] = biological target: T1, 5-HT7R; assay: cAMP accumulation; format: cell-based; conditions: ligand alone
5-HT7R [3] = biological target: T1, 5-HT7R; format: cell-based
In short: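 HEK-293 cells stably expressing h5-HT7R, grown in DMEM with 10% dialyzed FCS and penicillin/streptomycin. Cells were preincubated with a 5-HT7R antagonist (10 µM, 10 min) or the PKA inhibitor H89 before 10 µM ligand. Lysates were read by AlphaScreen SureFire p-ERK1/2 and p-c-SRC kits, or by Western blot with densitometry. Three independent experiments; mean ± SEM.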

[4] = Pharmacokinetic study in plasma and brain; format: in vivo; conditions: 5 mg/kg s.c., C57BL/6 mice
thermal nociception = assay: Tail immersion test; format: in vivo; conditions: 5 mg/kg s.c.
In short: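 Male mice (8–14 wk; C57BL/6 or 5-HT7R−/− on C57BL/6 background) received test compound 5 mg/kg by tail s.c. injection. Vehicle was 20% DMSO and 5% Tween 80 in PBS. Some groups were also given 5-HT7R antagonist 5 mg/kg i.p. Tail immersion latency in 50 ± 2 °C water was measured 10 min (T0) and 40 min (T30) post-injection.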

[5] = tested on: formalin-induced hindpaw licking; assay: Formalin test; format: in vivo; conditions: rats, Serodolin 10 mg/kg s.c., morphine 4 mg/kg s.c.
[6] = pretreatment, Serodolin 10 µM 7 min, AlphaScreen

T1 sequence (P34969 1-432): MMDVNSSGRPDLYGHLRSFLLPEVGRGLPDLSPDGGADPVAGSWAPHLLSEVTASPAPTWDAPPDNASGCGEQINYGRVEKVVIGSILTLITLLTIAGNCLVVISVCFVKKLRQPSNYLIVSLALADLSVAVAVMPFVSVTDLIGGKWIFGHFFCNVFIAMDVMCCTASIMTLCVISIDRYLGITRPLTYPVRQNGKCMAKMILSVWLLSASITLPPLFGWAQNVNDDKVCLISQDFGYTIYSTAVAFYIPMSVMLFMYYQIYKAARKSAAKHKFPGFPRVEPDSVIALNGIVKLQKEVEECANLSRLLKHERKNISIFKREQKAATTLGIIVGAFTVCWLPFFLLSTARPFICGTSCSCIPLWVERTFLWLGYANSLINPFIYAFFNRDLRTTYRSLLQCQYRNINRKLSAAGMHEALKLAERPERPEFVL

O=C1Nc2cccc3c2C1(CCCCN1CC=C(c2ccccc2)CC1)CCC3 (stereo not shown) [DR4004]
induction of ERK phosphorylation (5-HT7R [1]): none of them were able to induce ERK activation

Cc1nn(C)c(C)c1-c1cccc(CCN(C)C)c1 [E55888]
effect on cAMP when tested alone (5-HT7R [2]): induced a concentration-dependent accumulation of cAMP | induction of ERK phosphorylation (5-HT7R [1]): induce ERK phosphorylation | phosphorylation of c-SRC kinase at Tyr416 (5-HT7R [3]; 10 µM, 7 min, Western blot): could not be observed after 5-CT or E55888 stimulation | time after which compound is eliminated / undetectable in plasma and brain [4]: 120 min | maximum of detection in brain ([4]; brain): 1.4 ± 0.2 µg/mL | maximum of detection in plasma ([4]; plasma): 6.1 ± 0.5 µg/mL | antinociceptive effect in 5-HT7R KO mice (thermal nociception): did not exert any antinociceptive effect

CC(C)(C)n1nc(-c2ccc(Cl)cc2)c2c(N)ncnc21 [PP2]
block of Serodolin-induced ERK phosphorylation (5-HT7R [3]; [6]): 99% | block of Serodolin-induced c-SRC phosphorylation (5-HT7R [3]; [6]): 100%

Nc1ncnc2c1cnn2-c1ccccc1 [PP3]
effect on Serodolin-induced ERK and c-SRC phosphorylation (5-HT7R [3]; pretreatment, AlphaScreen): inactive

CN1CC[C@]23c4c5ccc(O)c4O[C@H]2[C@@H](O)C=C[C@H]3[C@H]1C5 [morphine]
inhibitory effect on licking, early phase (vs vehicle-treated group) ([5]; 0 to 5 min, not significant): −57% | inhibition of licking, late phase (vs vehicle-treated group) ([5]; 17 to 27 min): −64%

Source: publication PMC9173812 (Proceedings of the National Academy of Sciences of the …, 2022)
